This note sets out measurements from ChEMBL document CHEMBL1681709, “Structure-activity relationship studies on 1-(5-carboxyindol-1-yl)-propan-2-one inhibitors of human cytosolic phospholipase A2α: variation of the activated ketone moiety” (Bioorg Med Chem Lett, 2011).

One may read the inhibition as the percentage by which the read-out fell short of the control. For orientation: IC50 means the concentration needed to halve the response being measured. A lower IC50 goes with greater potency in that assay.

The species entered for assay [1] is Homo sapiens. Briefly: Inhibition of human platelet cytosolic phospholipase A2alpha at 10 uM. The method in brief:
(§1)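 cPLA2α isolated from human platelets. Reactions were stopped after 60 min with acetonitrile/methanol/0.1 M aqueous EDTA-Na2 containing 4-undecyloxybenzoic acid as internal standard and NDGA as oxygen scavenger. Released arachidonic acid was cleaned up by solid-phase extraction and quantified by RP-HPLC with UV detection at 200 nm. Results are IC50 or % inhibition at 10 μM, as means of at least two independent determinations.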

A short description of assay [2]: Inhibition of human platelet cytosolic phospholipase A2alpha. A digest of the protocol: as §1

SMILES strings stand for the structures. Activity calls are given as the source filed them. The calls are words filed in the database; no cut-off is given here.

For `CCCCCCCCc1ccc(OC/C(Cn2ccc3cc(C(=O)O)ccc32)=N/O)cc1`, in assay [1], the inhibition stood at 42%. Besides, the IC50 in assay [2] was greater than 10 µM.

`CCCCCCCCc1ccc(OCC(Cn2ccc3cc(C(=O)O)ccc32)NC(C)=O)cc1` (racemic): in assay [1], the inhibition result was “inactive”. Consider `CCCCCCCCc1ccc(OCC(Cn2ccc3cc(C(=O)O)ccc32)NC(=O)Oc2ccc(Cl)cc2)cc1` (racemic), for which, in assay [1], the inhibition was determined as 28%. Moreover, the IC50 in assay [2] was greater than 10 µM.

Consider `CCCCCCCCc1ccc(OCC(Cn2ccc3cc(C(=O)O)ccc32)OC(C)=O)cc1` (racemic), for which, in assay [1], the inhibition result is “inactive”. `CCCCCCCCc1ccc(OCC(N)Cn2ccc3cc(C(=O)O)ccc32)cc1` (racemic) came in with an inhibition in assay [1] of 37%. Further, in assay [2], the IC50 is greater than 10 µM. `CCCCCCCCc1ccc(OCC(Cn2ccc3cc(C(=O)O)ccc32)NC(=O)Oc2ccc(OC)cc2)cc1` (racemic) had an inhibition in assay [1] of 23%. The molecule further displayed an IC50 in assay [2] greater than 10 µM. As for `CCCCCCCCc1ccc(OCC(Cn2ccc3cc(C(=O)O)ccc32)NC(=O)Oc2ccccc2)cc1` (racemic), in assay [2], half-maximal inhibition (IC50) was put at 4.6 µM. Take `CCCCCCCCc1ccc(OCC(Cn2ccc3cc(C(=O)O)ccc32)NC(=O)Oc2ccccc2F)cc1` (racemic): the inhibition result in assay [1] is “inactive”. Consider `CCCCC/C=C\C/C=C\C/C=C\C/C=C\CCCC(=O)C(F)(F)F` [ARACHIDONYL TRIFLUOROMETHYLKETONE], for which, in assay [2], the concentration for half-maximal inhibition (IC50) is 2.3 µM. `CCCCCCCCc1ccc(OCC(Cn2ccc3cc(C(=O)O)ccc32)OC(=O)c2ccccc2)cc1` (racemic) registered an inhibition in assay [1] of 18%. This molecule registered a concentration for half-maximal inhibition (IC50) in assay [2] greater than 10 µM. Turning to `CCCCCCCCc1ccc(OCC(Cn2ccc3cc(C(=O)O)ccc32)NC(=O)c2ccccc2)cc1` (racemic), in assay [1], the inhibition entry was “inactive”. As for `CCCCCCCCc1ccc(OCC(Cn2ccc3cc(C(=O)O)ccc32)NC(=O)Nc2ccccc2)cc1` (racemic), the inhibition result in assay [1] is “inactive”. For `CCCCCCCCc1ccc(OCC(Cn2ccc3cc(C(=O)O)ccc32)OS(C)(=O)=O)cc1` (racemic), in assay [1], the inhibition is 16%. For the same molecule, the IC50 in assay [2] is greater than 10 µM. In assay [2], `CCCCCCCCc1ccc(OCC(Cn2ccc3cc(C(=O)O)ccc32)N=[N+]=[N-])cc1` (racemic) registered an IC50 of 4.3 µM. The molecule `CCCCCCCCc1ccc(OC/C(Cn2ccc3cc(C(=O)O)ccc32)=N\O)cc1` had an inhibition in assay [1] of 32%. In addition, the IC50 in assay [2] was greater than 10 µM.

In assay [2], `CCCCCCCCc1ccc(OCC(Cn2ccc3cc(C(=O)O)ccc32)NC(=O)Oc2ccc(F)cc2)cc1` (racemic) had an IC50 of 1.7 µM.

In assay [1], `CCCCCCCCc1ccc(OCC(Cn2ccc3cc(C(=O)O)ccc32)NC(=O)OC)cc1` (racemic) returned an inhibition of 21%. The molecule also had an IC50 in assay [2] greater than 10 µM. Take `CCCCCCCCc1ccc(OCC(Cn2ccc3cc(C(=O)O)ccc32)NC(=O)Oc2ccccc2OC)cc1` (racemic): the inhibition entry in assay [1] was “inactive”. In the case of `CCCCCCCCc1ccc(OCC(Cn2ccc3cc(C(=O)O)ccc32)NC(=O)Oc2ccccc2Cl)cc1` (racemic), the inhibition entry in assay [1] was “inactive”. In assay [1], `CCCCCCCCc1ccc(OCC(Cn2ccc3cc(C(=O)O)ccc32)=NOC)cc1` (mixture of isomers) displayed an inhibition of 22%. In assay [2], this molecule gave an IC50 greater than 10 µM. `CCCCCCCCc1ccc(OCC(Cn2ccc3cc(C(=O)O)ccc32)NC(=O)Oc2cccc(F)c2)cc1` (racemic): the IC50 in assay [2] amounted to 5.1 µM. `CCCCCCCCc1ccc(OCC(Cn2ccc3cc(C(=O)O)ccc32)OC(=O)Nc2ccccc2)cc1` (racemic): the inhibition entry in assay [1] is “inactive”.
